According to ChEMBL document CHEMBL1806443, “Novel imidazo[4,5-b]pyridine and triaza-benzo[c]fluorene derivatives: synthesis, antiproliferative activity and DNA binding studies” (Eur J Med Chem, 2011):
Active and inactive are the calls of the source. The rule behind the calls is not given here.

What was measured:
MIA PaCa-2 [1] = test: Cell cycle arrest in human MIAPaCa2 cells assessed as accumulation at G1 phase at 1 uM after 24 hrs by propidium iodide staining based flow cytometeric analysis (reference value: 51.2 +/- 2.7%); assay type: functional
HeLa = test: Cytostatic activity against human HeLa cells at 1 to 10 uM after 72 hrs by MTT assay; assay type: functional, cell-based
Method in brief: (§1)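 Monolayers in DMEM with 10% FBS, 2 mM L-glutamine, penicillin and streptomycin (37 °C, 5% CO2) were seeded at 3000–6000 cells/well on day 0. Five 10-fold dilutions (0.01–100 µM) were added, followed by 72-h incubation and MTT read-out. Absorbances were converted to percentage growth by the NIH formulae. Each point was run in quadruplicate in three experiments; ANOVA with Tukey test.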

SW-620 [2] = test: Cell cycle arrest in human SW620 cells assessed as accumulation at G2/M phase at 1 uM after 48 hrs by propidium iodide staining based flow cytometeric analysis (reference value: 16.1 +/- 0.9%); assay type: functional
MIA PaCa-2 [3] = test: Cell cycle arrest in human MIAPaCa2 cells assessed as accumulation at S phase at 5 uM after 24 hrs by propidium iodide staining based flow cytometeric analysis (reference value: 29.2 +/- 4.2%); assay type: functional
MIA PaCa-2 [4] = test: Induction of apoptosis in human MIAPaCa2 cells assessed as morphological change after 24 to 48 hrs by microscopic analysis; assay type: functional, cell-based
Method in brief: (§2)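 Cells were seeded at 3 × 10^4 per well and exposed 24 h later to 1, 5 or 10 µM for 24 and 48 h. Apoptotic morphology (cell shrinkage, chromatin condensation) was scored by inverted light microscopy at 200× magnification.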

SK-BR-3 [5] = test: Cytostatic activity against human SKBR3 cells at 1 to 10 uM after 72 hrs by MTT assay; assay type: functional, cell-based; method in brief: as §1
MIA PaCa-2 [6] = test: Cell cycle arrest in human MIAPaCa2 cells assessed as accumulation at G1 phase at 10 uM after 24 hrs by propidium iodide staining based flow cytometeric analysis (reference value: 51.2 +/- 2.7%); assay type: functional
SW-620 [7] = test: Cell cycle arrest in human SW620 cells assessed as accumulation at subG1 phase at 1 uM after 48 hrs by propidium iodide staining based flow cytometeric analysis (reference value: 29.1 +/- 1.1%); assay type: functional
Nucleic Acid [8] = test: Binding affinity to calf thymus DNA assessed as increase in CD band at 275 nm wavelength by circular dichroism spectroscopy; assay type: nucleic-acid assay; conditions: Bos taurus
Method in brief: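 CD spectra of ct-DNA (1.0 × 10^-5 mol dm^-3, as phosphate) titrated with compound at 25 °C. Sodium cacodylate buffer pH 7.0, I = 0.05 mol dm^-3, 1 cm quartz cuvette. DNA band (~274–275 nm) and induced bands above 300 nm followed versus r = [compound]/[ct-DNA].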

SW-620 [9] = test: Antiproliferative activity against human SW620 cells after 72 hrs by MTT assay; assay type: functional, cell-based; conditions: Homo sapiens, SW-620, 72 h
Method in brief: (§3)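 Monolayer cells in DMEM with 10% FBS, 2 mM L-glutamine, penicillin and streptomycin at 37 °C, 5% CO2. Seeded at 3000-6000 cells/well by doubling time on day 0. Five 10-fold dilutions (0.01–100 µM) were added and incubated 72 h. MTT read-out, converted to percentage growth. IC50 by linear regression between bracketing concentrations. Quadruplicate points, three independent experiments, ANOVA/Tukey p<0.05.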

SW-620 [10] = test: Cell cycle arrest in human SW620 cells assessed as accumulation at G1 phase at 1 uM after 24 hrs by propidium iodide staining based flow cytometeric analysis (reference value: 29.3 +/- 1.5%); assay type: functional
MIA PaCa-2 [11] = test: Cell cycle arrest in human MIAPaCa2 cells assessed as accumulation at S phase at 5 uM after 48 hrs by propidium iodide staining based flow cytometeric analysis (reference value: 20.5 +/- 0.2%); assay type: functional
MIA PaCa-2 [12] = test: Antiproliferative activity against human MIAPaCa2 cells at 0.1 to 10 uM after 72 hrs by MTT assay; assay type: functional, cell-based; method in brief: as §3
SW-620 [13] = test: Cell cycle arrest in human SW620 cells assessed as accumulation at G2/M phase at 10 uM after 24 hrs by propidium iodide staining based flow cytometeric analysis (reference value: 22.3 +/- 2.9%); assay type: functional
SW-620 [14] = test: Cell cycle arrest in human SW620 cells assessed as accumulation at subG1 phase at 5 uM after 24 hrs by propidium iodide staining based flow cytometeric analysis (reference value: 18 +/- 1%); assay type: functional
Method in brief: (§4)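 Cells seeded at 3 × 10^4 per well and treated 24 h later with 1, 5 or 10 µM for 24 and 48 h. Adherent and floating cells were pooled, washed in PBS and fixed in 70% ethanol. They were then stained with propidium iodide 10 µg/mL plus RNase A 0.2 µg/mL. Flow cytometry counted 10000 events; each point was run in triplicate; significance was taken at p < 0.05.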

SK-BR-3 [15] = test: Antiproliferative activity against human SKBR3 cells after 72 hrs by MTT assay; assay type: functional, cell-based; conditions: Homo sapiens, SK-BR-3, 72 h; method in brief: as §3
SW-620 [16] = test: Cell cycle arrest in human SW620 cells assessed as accumulation at G1 phase at 10 uM after 24 hrs by propidium iodide staining based flow cytometeric analysis (reference value: 29.3 +/- 1.5%); assay type: functional
SW-620 [17] = test: Cell cycle arrest in human SW620 cells assessed as accumulation at subG1 phase at 5 uM after 48 hrs by propidium iodide staining based flow cytometeric analysis (reference value: 29.1 +/- 1.1%); assay type: functional; method in brief: as §4
SW-620 [18] = test: Induction of apoptosis in human SW620 cells assessed as morphological change at 5 to 10 uM after 24 to 48 hrs by microscopic analysis; assay type: functional, cell-based; method in brief: as §2
SW-620 [19] = test: Cell cycle arrest in human SW620 cells assessed as accumulation at S phase at 10 uM after 24 hrs by propidium iodide staining based flow cytometeric analysis (reference value: 48.4 +/- 1.4%); assay type: functional
MIA PaCa-2 [20] = test: Cell cycle arrest in human MIAPaCa2 cells assessed as accumulation at subG1 phase at 10 uM after 48 hrs by propidium iodide staining based flow cytometeric analysis (reference value: 46.8 +/- 0.7%); assay type: functional
SW-620 [21] = test: Cell cycle arrest in human SW620 cells assessed as accumulation at G1 phase at 5 uM after 24 hrs by propidium iodide staining based flow cytometeric analysis (reference value: 29.3 +/- 1.5%); assay type: functional
Nucleic Acid [22] = test: Binding affinity to calf thymus DNA assessed as hypochromic changes at 347 nm wavelength by UV-Vis spectrophotometric titrations; assay type: nucleic-acid assay; conditions: Bos taurus
Method in brief: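 UV/Vis titration: aliquots of ct-DNA (concentration as phosphate) added to compound solution in sodium cacodylate buffer pH 7.0, I = 0.05 mol dm^-3, 1 cm quartz cuvettes. Hypochromism followed at band maxima. Compound absorbance linear up to 2.0 × 10^-5 mol dm^-3. Binding data fitted by the Scatchard equation.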

MIA PaCa-2 [23] = test: Cell cycle arrest in human MIAPaCa2 cells assessed as accumulation at subG1 phase at 1 uM after 24 hrs by propidium iodide staining based flow cytometeric analysis (reference value: 48.7 +/- 0.7%); assay type: functional
SW-620 [24] = test: Cell cycle arrest in human SW620 cells assessed as accumulation at S phase at 10 uM after 48 hrs by propidium iodide staining based flow cytometeric analysis (reference value: 31.9 +/- 1%); assay type: functional
SW-620 [25] = test: Induction of apoptosis in human SW620 cells assessed as morphological changes after 24 to 48 hrs by microscopic analysis; assay type: functional, cell-based; method in brief: as §2

- Activity (Nucleic Acid [8]): Active
- IC50 (SW-620 [9]): 640 nM
- IC50 (SK-BR-3 [15]): 2200 nM
- Activity (Nucleic Acid [22]): 45%
SMILES: Cl.c1cnc2nc3ccc4ccc(C5=NCCN5)cc4n3c2c1
- Activity (MIA PaCa-2 [1]): 41.6%
- Activity (HeLa): Active
- Activity (SW-620 [2]): 19.4%
- Activity (MIA PaCa-2 [3]): 59.3%
- Activity (MIA PaCa-2 [4]): Dose-dependent effect
- Activity (SK-BR-3 [5]): Active
- Activity (MIA PaCa-2 [6]): 52.4%
- Activity (SW-620 [7]): 25.4%
- Activity (SW-620 [10]): 54.3%
- Activity (MIA PaCa-2 [11]): 36.8%
- Activity (MIA PaCa-2 [12]): Active
- Activity (SW-620 [13]): 19.2%
- Activity (SW-620 [14]): 24.4%
- Activity (SW-620 [16]): 33.7%
- Activity (SW-620 [17]): 47.6%
- Activity (SW-620 [18]): Active
- Activity (SW-620 [19]): 47.3%
- Activity (MIA PaCa-2 [20]): 39.3%
- Activity (SW-620 [21]): 86.1%
- Activity (MIA PaCa-2 [23]): 57.8%
- Activity (SW-620 [24]): 41.8%
- Activity (SW-620 [25]): Dose-dependent effect
